High-throughput results from PubChem BioAssay.
Pemphigus Ab inh – blocks pemphigus antibody binding to human desmoglein-3. P32926. DSG3-coupled beads, scFv-anti-DSG3-GFP binding, flow cytometry; stronger effect = lower value. binding (percent of control), % at 10 µM. hit rate 0.48% among 310,000;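 active means binding more than 3 SD below its plate's average and above zero; inconclusive means below that plate limit but binding exactly zero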
Target sequence (P32926 whole entry, looked up): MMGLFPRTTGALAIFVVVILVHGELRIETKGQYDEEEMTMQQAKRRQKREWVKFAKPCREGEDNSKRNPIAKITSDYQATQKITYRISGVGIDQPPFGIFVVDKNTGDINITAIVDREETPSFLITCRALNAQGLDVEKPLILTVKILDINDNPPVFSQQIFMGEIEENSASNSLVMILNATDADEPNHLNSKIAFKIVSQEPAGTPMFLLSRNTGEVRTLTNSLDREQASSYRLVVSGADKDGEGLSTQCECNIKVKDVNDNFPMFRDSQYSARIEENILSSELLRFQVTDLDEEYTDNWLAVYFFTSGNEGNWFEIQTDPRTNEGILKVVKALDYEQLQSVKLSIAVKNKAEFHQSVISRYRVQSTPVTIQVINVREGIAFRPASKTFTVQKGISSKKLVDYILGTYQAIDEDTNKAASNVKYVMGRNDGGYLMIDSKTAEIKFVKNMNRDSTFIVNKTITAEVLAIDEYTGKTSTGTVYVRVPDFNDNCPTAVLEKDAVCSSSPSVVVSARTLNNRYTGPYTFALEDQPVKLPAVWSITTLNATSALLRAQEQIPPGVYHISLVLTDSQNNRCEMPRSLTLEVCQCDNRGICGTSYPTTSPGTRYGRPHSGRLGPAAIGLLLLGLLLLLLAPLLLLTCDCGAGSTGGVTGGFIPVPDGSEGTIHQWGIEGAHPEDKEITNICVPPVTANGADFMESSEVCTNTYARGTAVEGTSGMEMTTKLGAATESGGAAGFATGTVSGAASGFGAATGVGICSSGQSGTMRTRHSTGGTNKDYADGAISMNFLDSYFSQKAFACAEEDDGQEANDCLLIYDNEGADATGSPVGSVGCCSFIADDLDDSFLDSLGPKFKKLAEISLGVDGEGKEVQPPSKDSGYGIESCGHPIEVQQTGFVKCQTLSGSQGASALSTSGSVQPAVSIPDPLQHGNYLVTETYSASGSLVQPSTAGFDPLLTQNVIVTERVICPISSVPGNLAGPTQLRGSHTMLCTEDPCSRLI
Arrestin-AP2 inh – inhibitors of human beta-arrestin and AP2 interaction. FITC-arrestin peptide / GST-AP2 beads, flow cytometry; AP2 beta2 appendage carries R879A mutation. inhibition, % at 10 µM. hit rate 0.31% among 340,000. AID 504490;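 active means inhibition above a set limit, near 3 SD of compounds lacking own fluorescence, cut at about 54% in these data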;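 further: plate controls were DMSO wells for no effect and 5 µM unlabelled arrestin peptide for full effect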
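System: GST-AP2 R879A glutathione beads | Also added: FITC-arrestin peptide, 50 nM | Times: 12 min plus 1 h, RT | Signal: Bead flow cytometry, FITC channel | Buffer or medium: PBS with 0.05% Tween 20 and 0.1% BSA | Read-out basis: Percent drop in bead-associated FITC signal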
Avidin fluor – avidin bead compound fluorescence profile. Avidin beads, compound fluorescence 488/530 nm, flow cytometry; stronger effect = higher value. fluorescence (KMESF) at 10 µM. hit rate 0.38% among 220,000. AID 1775; in the data active means fluorescence above about 47
GSH bead fluor – GSH bead compound fluorescence profile | hit rate 0.25% among 190,000 | GSH beads flow cytometry, compound fluorescence 488/530 nm; stronger effect = higher value | fluorescence (KMESF) at 10 µM; in the data active means fluorescence above about 89;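 further: glutathione beads carrying GST-tagged Bcl family fusion proteins plus one bare bead set; values are compound well signal with DMSO vehicle wells as background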
Arr AP2 CP1 – human beta-arrestin and AP2 interaction inhibition, cherry pick | shares compounds with Arrestin-AP2 inh | GST-AP2 beads, FITC arrestin peptide binding, flow cytometry; GST-fused beta2-adaptin appendage, R879A mutant | inhibition, % at 10 µM | hit rate 2% among 1,300 | AID 504908;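 active means inhibition above a set limit, roughly 3 SD of non-fluorescent compound noise, cut at about 38% in these data; inactive means inhibition at or below that limit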;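 further: loss of bead fluorescence from 50 nM FITC arrestin peptide bound to appendage; 0% = negative control wells and 100% = excess unlabelled arrestin peptide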
GST-FITC bead – counter-screen for beta-arrestin AP2 inhibitors: GST-GSH bead binding. shares compounds with Arrestin-AP2 inh. AID 588338. hit rate 2% among 1,300. GST-fluorescein binding to GSH beads, fluorescence. inhibition, % at 10 µM;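 active means inhibition above 50%, about 3 SD of the inhibition seen with non-fluorescent compounds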;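 further: fluorescein maleimide labelled GST captured on 4 micron glutathione beads; higher means more loss of bead fluorescence from quenching or blocked binding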
Numbers without * were called inactive; u = inconclusive; x = no result shown. In the library only some 1.1% were active in any assay of this set; here they are far more common.

SMILES | Pemphigus Ab inh | Arrestin-AP2 inh | Avidin fluor | GSH bead fluor | Arr AP2 CP1 | GST-FITC bead
Clc1ccc(OCc2nnnn2-c2ccccc2)cc1 | 131 | 73* | 11 | 11 | 5 | -5
CCOC(=O)C1CCCN(C(=O)c2ccc(S(=O)(=O)NCc3ccco3)cc2)C1 (stereo not given) | 100 | 24 | x | x | x | x
CN(Cc1ccc(Cl)cc1)C(=O)c1cc(S(=O)(=O)N2CCOCC2)ccc1N1CCCC1 | 95 | -9 | x | x | -2 | -13
O=C1c2ccccc2C(=O)N1CC1CCCO1 (stereo not given) | 106 | -8 | 7 | 19 | x | x
O=C1CCN(Cc2ccccc2)S(=O)(=O)c2c(F)cc(F)cc21 | 109 | -4 | x | x | x | x
CCCCc1ccc(NC(=O)Nc2cnccn2)cc1 | 109 | 1 | x | x | 23 | -5
COc1cc(/C=C2/S/C(=N/S(=O)(=O)Cc3ccccc3)NC2=O)c([N+](=O)[O-])cc1OC | 103 | 43 | 3 | x | x | x
O=C(O)/C=C\C(=O)Nc1ccc(OC(F)F)cc1 | 101 | 54* | 20 | 11 | -12 | -1
COC(=O)c1ccc(CN2CCC(Oc3cccc(C(=O)N4CCOCC4)c3)CC2)cc1 | 110 | 70* | x | x | 3 | -4
Nc1ncncc1-c1ccccc1Cl | 120 | 36 | x | x | x | x
Cc1cc(Cl)ccc1OCC(=O)NNC(=O)c1ccc(=O)[nH]c1 | 121 | 0 | x | x | x | x
O=c1[nH]c2cc(NCCO)c([N+](=O)[O-])cc2[nH]1 | 99 | 70* | 8 | 15 | 1 | 2
CC1Cc2cc(S(=O)(=O)NCCC(=O)N(C)Cc3ccccc3)ccc2N1C(=O)C1CC1 (stereo not given) | 105 | -1 | x | x | x | x
Cc1c(Cl)cccc1NC(=O)Nc1cccnc1 | x | -11 | x | x | x | x
CC(C)NC(=O)c1onc(CSc2ccncc2)c1C(=O)NC(C)C | 104 | -1 | x | x | x | x
COc1ccc(OC)c(C(C(=O)NC2CCCCC2)N(C(=O)c2snc(C(N)=O)c2N)c2ccccc2OC)c1 (stereo not given) | 117 | -3 | x | x | x | x
Cn1nc(C(=O)N2CCN(c3ccc(Cl)cc3)CC2)c2c1-c1ccccc1S(=O)(=O)C2 | 99 | 55* | x | x | -7 | -14
Cc1noc(C)c1CSCC(=O)N(C)CC(=O)Nc1cccc(F)c1 | x | 4 | x | x | x | x
O=C(NCc1ccc(F)cc1)c1ccncc1 | 135 | -2 | x | x | x | x
O=C(NNC(=O)C12CC3CC(CC(Cl)(C3)C1)C2)c1csc(N2CCOCC2)n1 | 108 | -2 | x | x | x | x
O=C(Cn1ccc2ccccc2c1=O)Nc1ccc2c(c1)OCO2 | 95 | 4 | 16 | 26 | x | x
COC(=O)CSc1nc(N)nc(C)c1Br | u | 56* | 6 | 6 | -13 | -3
O=C(Nc1cccc(F)c1)c1cc(S(=O)(=O)N2CCOCC2)ccc1N1CCCC1 | 100 | 29 | x | x | -4 | -2
O=C1NC(=S)N/C1=C/C=C/c1ccccc1 | 107 | 106* | 16 | 13 | -9 | 2
CCn1c(SCC(=O)c2ccc(O)c(O)c2)nnc1-c1ccccc1OC | 103 | -4 | 10 | 61 | x | x
SMILES | Pemphigus Ab inh | Arrestin-AP2 inh | Avidin fluor | GSH bead fluor | Arr AP2 CP1 | GST-FITC bead
Cc1cc(N/N=C/c2cccc(Br)c2)nc2ccccc12 | 99 | 57* | 17 | 5 | 5 | 0
CCCCn1c(N)c(N(CCOC)C(=O)COC(=O)COc2ccccc2C#N)c(=O)[nH]c1=O | 89 | 56* | x | x | 19 | 3
O=C(Nc1nnc(C2=COCCO2)o1)C1CCCCC1 | x | 59* | 7 | 14 | 4 | 1
CC(C)c1ccc(CN(C(=O)/C=C/c2ccco2)C2CCS(=O)(=O)C2)cc1 (stereo not given) | 107 | -4 | 3 | x | x | x
COc1ccc(C(=O)N/N=C/c2ccc(OC(=O)c3cccc4ccccc34)c([N+](=O)[O-])c2)cc1 | 98 | -18 | 3 | 10 | x | x
C[C@H](O)[C@@H]1C(=O)N2CCc3ccc(-c4ccccc4)cc3[C@@H]2C[C@@H]1N(C)C(=O)Nc1cc(Cl)cc(Cl)c1 | 97 | -7 | x | x | x | x
O=C(Nc1ccc(S(=O)(=O)N2CCCCC2)cc1)C1CCCN(C(=O)c2ccc(Cl)cc2)C1 (stereo not given) | 101 | 4 | 13 | 4 | x | x
Cc1cccc(NC(=O)Nc2ccncc2)c1 | 92 | -1 | 11 | 14 | x | x
O=C(CCCCn1c(=O)[nH]c2ccccc2c1=O)NCCc1c[nH]c2ccccc12 | 99 | 25 | 7 | 14 | x | x
Cc1no[n+]([O-])c1COc1cccc(/C=C2\N=C(c3ccccc3)OC2=O)c1 | 130 | 68* | 18 | 11 | 4 | -7
COc1ccc(CN2C(=O)c3ccccc3C2OC)cc1 (stereo not given) | 115 | -4 | x | x | x | x
CCCC(NS(=O)(=O)c1ccc(-c2ccc(=O)[nH]n2)s1)c1cccs1 (stereo not given) | 100 | 5 | x | x | x | x
CCC(=O)Nc1ccc(-c2ccc(N3CCN(C)CC3)nn2)cc1 | 99 | 55* | x | x | -3 | -4
Cc1cc(C)c(NC(=O)CSc2nc3ccccc3c(=O)n2CCCN2CCOCC2)c(C)c1 | 106 | 25 | x | x | x | x
Cc1cc(C)cc(N(CC(=O)O)S(=O)(=O)c2c(C)noc2C)c1 | 99 | 4 | 12 | 34 | x | x
COCCS(=O)(=O)N(Cc1ccc(Br)cc1)[C@@H](C)C(=O)OC | 102 | 11 | x | x | x | x
Cc1cccn2c(=S)[nH]nc12 | 112 | -11 | x | x | x | x
Cc1cc(=O)[nH]c(SCC(=O)Nc2c(C)n(C)n(-c3ccccc3)c2=O)n1 | 98 | 1 | x | x | x | x
Cn1ncc([N+](=O)[O-])c1C(=O)NC1CCCCC1 | 109 | -7 | x | x | x | x
COc1ccc(-c2csc(Cc3nnc4n3CCCCC4)n2)cc1 | 100 | 5 | 8 | 27 | x | x
CCNc1c(NC(=O)c2ccc3c(c2)OCO3)c(=O)oc2ccccc12 | 98 | 22 | x | x | x | x
COc1cccc(C(=O)NCCN2C(=O)S/C(=C/c3cccs3)C2=O)c1OC | 85 | -15 | 9 | 14 | x | x
O=C(CC(=O)c1ccccc1)Nc1ccccc1C(F)(F)F | 104 | 11 | x | x | 13 | 3
CCOc1ccc(CCNC(=O)CN2CCN(Cc3ccccc3F)C2=O)cc1OCC | x | 5 | 15 | 24 | x | x
CNC(=O)COC(=O)COc1ccc2c(C)cc(=O)oc2c1 | 95 | -5 | 12 | 12 | x | x
CCOc1ccc(S(=O)(=O)N2CCCCC2)cc1NC(=O)c1cccnc1OCC | 104 | 14 | x | x | -7 | 15
Cc1ccc(-n2c(SCC(=O)Nc3cc(C)on3)nc3c([nH]c4ccccc43)c2=O)cc1 | 74 | 92* | 6 | 18 | 10 | 23
CCN1C(=O)CSc2ccc(C(=O)NCc3ccccc3)cc21 | 102 | 3 | x | x | x | x
CCn1nnnc1NCc1ccc(Cl)cc1 | 113 | 19 | x | x | x | x
CCn1c(=O)c(C(=O)Nc2nc3ccccc3[nH]2)c(O)c2ccccc21 | 96 | 1 | 4 | 114* | x | x
